# Measured values from publication PMC3027307 (Biochemistry, 2010).
# Target: P450-SS9 (cytochrome P450 from Photobacterium profundum strain SS9) (Photobacterium profundum, UniProt Q6LGK6)
# Assay: absorbance
# Assay type: binding
# Summary of the method: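 Enzyme at 0.8-1.8 μM was titrated with fatty acids or derivatives, added from 30-140 mM acetone stocks, at 25 °C with stirring in 0.1 M Na-Hepes pH 7.4 with 0.5 mM EDTA. Absorbance spectra were PCA/SVD-resolved into high-spin, low-spin and P420 standards. Kd came from a tight-binding (square-root) equation fit.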
row,SMILES,Kd [µM]
1,CCCCC/C=C\C/C=C\C/C=C\C/C=C\CCCC(=O)NCC(=O)O [arachidonoyl glycine],16.7 ± 0.1
2,CCCCCCCCCCCCCC(=O)O [myristic acid],0.97 ± 0.42
3,CCCCC/C=C\C/C=C\C/C=C\C/C=C\CCCC(=O)O [arachidonic acid],19.2 ± 4.2
4,CCCCCCCC/C=C\CCCCCCCC(=O)NCC(=O)O [oleoyl glycine],49.5 ± 30
5,CCCCCCCCCCCCCCCC(=O)O [palmitic acid],24.3 ± 8.2
